Measurements gathered from unrelated publications.
Matrix: plasma

O=C(COc1ccc(Cl)cc1)NC12CC(c3nnc([C@H]4C[C@@H](OC(F)(F)F)C4)o3)(C1)C2
half-life (human; oral; 145 mg; multiple doses, once daily, healthy volunteers): 37.5 h

COc1ccc2c(c1)CN(C(=O)CCN1CCC(Cc3ccccc3)CC1)CC[S@@+]2[O-]
half-life (male human; intravenous; 0.15 mg/kg; single dose, healthy volunteers): 6.39 h

C=CC(=O)NC1CCN(c2ncc3ncnc(Nc4ccc(Oc5ccc6c(c5)ncn6C)c(C)c4)c3n2)CC1
half-life (male human; intravenous; 100 µg; healthy volunteers): 42.7 h

N#Cc1cccc(-c2ccc3ncc(-c4cc(F)cc(F)c4)c(N4CCC(N)CC4)c3c2)c1O
half-life (human; intravenous; 50 µg): 30 h

Cc1cn([C@H]2C[C@H](N=[N+]=[N-])[C@@H](CO)O2)c(=O)[nH]c1=O
half-life (human; oral; 600 mg; single dose, healthy volunteers): 1.95 h

OC[C@H]1O[C@@H](c2cc(Cc3ccc(C4CC4)cc3)c(Cl)c3c2CCO3)[C@H](O)[C@@H](O)[C@@H]1O
half-life (human; oral; 0.3 mg; single dose, fasted, healthy volunteers): 12.5 h

CC1(C)CC[C@]2(NC(=O)C(C)(F)F)CC[C@]3(C)[C@H](C(=O)C=C4[C@@]5(C)C=C(C#N)C(=O)C(C)(C)[C@@H]5CC[C@]43C)[C@@H]2C1
half-life (human; oral; 150 mg; single dose): 88.3 h

C[C@@H](Oc1ccc(S(C)(=O)=O)cc1C(=O)N1C[C@@H]2C[C@]2(c2cc(C(F)(F)F)on2)C1)C(F)(F)F
half-life (human; oral; 10 mg; single dose, fasted, healthy volunteers): 38.1 h

CC(C)c1nc(N(C)S(C)(=O)=O)nc(-c2ccc(F)cc2)c1/C=C/[C@@H](O)C[C@@H](O)CC(=O)O
half-life (human; oral; 10 mg): 21.6 h

CC(=O)N(C)[C@H]1CCN(C(=O)c2cnc3c(c2)C[C@](C)(c2ccc(F)cc2)N3)C1
half-life (male human; oral; 30 mg; multiple doses, once daily, steady state): 21.8 h
